Most compounds without a hit are left out; they make up all but 4% or so of the library.
SIRT5 inh: SIRT5 desuccinylase inhibitors, primary screen, biochemical, fluorescence imaging, single point, set 5; NAD-dependent protein deacylase sirtuin-5, mitochondrial (Homo sapiens), Q9NXA8; Purified SirT5, succinyl-peptide AMC, trypsin-coupled fluorescence; inhibition, % at 15 µM; 1.1% of 330,000 active; AID 652115, 2013; in the data active = inhibition above about 15%
Target sequence (Q9NXA8 whole entry, looked up): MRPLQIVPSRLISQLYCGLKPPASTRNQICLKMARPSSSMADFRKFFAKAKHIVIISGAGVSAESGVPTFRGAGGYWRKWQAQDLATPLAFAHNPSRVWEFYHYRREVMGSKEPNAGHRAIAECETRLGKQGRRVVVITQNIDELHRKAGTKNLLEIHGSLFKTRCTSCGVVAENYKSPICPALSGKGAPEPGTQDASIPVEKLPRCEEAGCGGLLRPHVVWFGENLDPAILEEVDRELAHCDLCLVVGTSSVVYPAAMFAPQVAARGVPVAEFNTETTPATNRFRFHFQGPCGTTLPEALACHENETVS
E-sel inducer: E-selectin induction in HUVECs, primary screen, imaging, HUVEC, immunofluorescence imaging, single point | 0.37% of 260,000 active | activation, % at 7.58 µM | AID 686992, 2013 | normalized: neutral wells 0, TNF-alpha wells 100;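 active = mean E-selectin-positive cell signal at least 10% of the positive control, reached in at least 60% of replicates, without over 20% cell loss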
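System: HUVEC, human umbilical vein endothelial cells; quantity: 3,000 cells/well; buffer or medium: EGM-2 medium, gelatin-coated wells; dosing: single-point compound dose; detection: immunofluorescence imaging; evaluation: % PE-positive cells; benchmarks: TNF-alpha, DMSO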
FGF22 binding: binders of human FGF22 protein, primary screen, FGF22 synaptogenesis inhibitor project, biophysical, thermal shift, single point | activity (Tm shift, normalised), % at 9.99 µM | AID 651658, 2012 | Fibroblast growth factor 22 (Homo sapiens), Q9HCT0 | 1.5% of 340,000 active | recombinant FGF22 thermal shift, SYPRO orange fluorescence; percent of sucrose octasulfate shift, DMSO zero;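 active = mean Tm shift, scaled 0 neutral to 100 positive control, at about 1.3% or above, every replicate too, limit read from the data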
Target sequence (Q9HCT0 whole entry, looked up): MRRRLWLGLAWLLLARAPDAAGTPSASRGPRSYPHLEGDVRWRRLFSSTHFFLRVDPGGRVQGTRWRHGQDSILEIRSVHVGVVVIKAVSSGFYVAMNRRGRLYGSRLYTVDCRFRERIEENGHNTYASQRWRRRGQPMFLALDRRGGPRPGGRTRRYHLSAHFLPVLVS
Ecoli rRNA inh: reduced GFP signal of wild-type E. coli, primary screen, bacterial rRNA inhibitor project, GFP/RFP fluorescence, OD600, single point; GFP signal change (wild-type ribosome), % (no concentration beside the values); 1.6% of 350,000 active; E. coli WT GFP vs humanized-ribosome RFP mutants, 24 h; active compounds read low; DMSO median 0, no signal -100;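 active = significant combined selectivity score with lowered wild-type GFP, culture density cut under 30%, mutant RFP and density less affected; inactive = any of these conditions unmet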
FN deposition inh: inhibitors of fibronectin matrix deposition, primary screen, AH1F cells, Alexa488-fibronectin fluorescence, plate reader; AH1F fibroblasts, overnight; inhibition, % at 12.6 µM; 0.086% of 350,000 active;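 active = mean inhibition across replicates of 30% or more, regardless of how many single replicates reach that level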;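 also: positive control wells lacked labelled fibronectin entirely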
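Schedule: 1 h cell adhesion before compound, then overnight fibronectin incubation; test system: AH1F fibroblast monolayer depositing Alexa488-labelled fibronectin into matrix; quantity: 10000 AH1F cells per well; probe or stimulus: fluorescent fibronectin at 24 nM final; signal: fluorescence, ex 485 nm, em 525 nm; evaluation: percent inhibition as loss of matrix-bound fibronectin fluorescence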
Statin myotox sup: suppressors of statin myotoxicity in C2C12 myotubes, primary screen, cell-based, single point, plate reader. rescue of ATP level, % at 7.49 µM. C2C12 myotubes + simvastatin, ATP luminescence, 48 h; scaled: DMSO 0, geranylgeraniol control 100. 0.78% of 330,000 active;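 active = mean ATP rescue above about 67%, or every replicate alone reaching that limit, limit read from the data, passing the limit was not always enough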;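 also: myotubes were challenged with 10 µM simvastatin during compound exposure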
An asterisk follows results filed as active; · = not tested or not shown.

SMILES	SIRT5 inh	E-sel inducer	FGF22 binding	Ecoli rRNA inh	FN deposition inh	Statin myotox sup
Cn1cnc(S(=O)(=O)N[C@H]2CC[C@@H](CC(=O)NCC3CC3)O[C@@H]2CO)c1	1	0	·	-3	-3	·
Cc1ccc2nc(N/C(=N/S(=O)(=O)c3cccs3)c3ccccc3Cl)sc2c1	5	7	0	-32*	-1	8
Cc1noc(C)c1S(=O)(=O)Nc1ccc2c(c1)CC(=O)N([C@H](C)CO)C[C@H](C)[C@@H](CN(C)C(=O)Nc1cccc3ccccc13)O2	4	305*	0	0	-6	·
O=C(O)c1cc(/C=C/c2ccc(N3CCOCC3)cc2)nc2ccccc12	7	0	1	-25*	3	·
CCOC(=O)C(=O)Cc1nc(OCc2ccccc2)cc(OCc2ccccc2)n1	·	0	43*	8	2	9
CC(C)NC(=O)N(C)C[C@H]1Oc2ccc(NC(=O)NC3CCCCC3)cc2C(=O)N([C@H](C)CO)C[C@H]1C	-5	5	0	1	·	-5
CO[C@@H]1CN(C)C(=O)c2ccc(NC(C)=O)cc2OC[C@@H](C)N(C(=O)Cc2cccnc2)C[C@H]1C	·	-1	·	3	-4	7
Cc1oc(-c2ccc(Cl)cc2)nc1CS(=O)CC(=O)NC1CCCCC1 (configuration not stated)	-4	·	0	1	-5	22
O=C(Nc1c[nH]c(=O)[nH]c1=O)c1ccc2c(c1)C(=O)N(c1cccc([N+](=O)[O-])c1)C2=O	2	·	0	7	-11	1
C[C@@H]1CCCCO[C@H](CN(C)C(=O)Cc2ccccc2)[C@H](C)CN([C@@H](C)CO)C(=O)c2cc(NC(=O)Nc3ccc4c(c3)OCO4)ccc2O1	9	0	-1	-1	·	·
Cc1nn(Cc2ccc(F)cc2)c2sc(C(=O)Nc3nccs3)cc12	-3	·	44*	6	22	·
O=C(O)c1ccc(Cl)cc1NC(=O)C1CCN(S(=O)(=O)c2cccs2)CC1	·	0	0	-18*	-3	-7
CC1CCN(C(=O)CNC(=O)c2cccc(OC(F)F)c2)CC1	0	·	0	12	-8	-15
O=C(/C=C/C(=O)N1CCc2ccccc2C1)N1CCc2ccccc2C1	-3	0	0	-22*	-2	·
O=C(CN1CCC(NC(=O)c2ccccc2F)CC1)Nc1ccc2c(c1)OCCO2	-2	·	43*	·	-1	-14
O=C(C[C@@H]1CC[C@H]2[C@@H](COC[C@@H](O)CN2CCc2ccccc2)O1)NCc1ccc(F)cc1	-5	0	·	-5	2	16
C[C@H](CO)N1C[C@H](C)[C@@H](CN(C)C(=O)Nc2ccccc2)Oc2ccc(NC(=O)Nc3cccc4ccccc34)cc2C1=O	1	1	0	-2	·	-14
Cc1csc(SCC(=O)Nc2ccccc2[N+](=O)[O-])n1	-2	0	44*	-11	-6	1
Cc1ccc(SCC(=O)NCC2CCCO2)cc1 (configuration not stated)	0	·	43*	9	-3	·
Cc1ccc(NCc2nnc(SCC(=O)NNC(=O)Cc3ccccc3)n2C)cc1	1	0	0	-23	10	·
COc1ccc(S(=O)(=O)Nc2ccc3c(c2)CC(=O)N([C@H](C)CO)C[C@@H](C)[C@H](CN(C)Cc2ccc(C(F)(F)F)cc2)O3)cc1	15	0	-1	-1	7	79*
CCOc1cccc2sc(NC(=O)CC)nc12	2	·	0	-19*	·	26
C[C@H]1CN([C@@H](C)CO)S(=O)(=O)c2ccc(C#Cc3ccc(F)cc3)cc2O[C@@H]1CN(C)S(=O)(=O)c1cn(C)cn1	3	·	0	·	·	74*
C[C@H](CO)N1C[C@H](C)[C@H](CN(C)CC2CCCCC2)OCCCC[C@H](C)Oc2ccc(NC(=O)C3CCCCC3)cc2C1=O	-1	2	-1	-1	·	·
CN(C)CC(=O)N1[C@H](C#N)[C@@H](c2ccc(/C=C/c3ccccc3)cc2)[C@H]1CO	1	0	0	3	17	2
SMILES	SIRT5 inh	E-sel inducer	FGF22 binding	Ecoli rRNA inh	FN deposition inh	Statin myotox sup
C[C@@H]1CCCCO[C@@H](CN(C)C(=O)C2CCCCC2)[C@H](C)CN([C@@H](C)CO)C(=O)c2cc(NC(=O)Nc3ccc(F)cc3)ccc2O1	19*	0	0	-1	·	·
O=C(C[C@@H]1C=C[C@H](NC(=O)CN2CCOCC2)[C@H](CO)O1)NC1CCCCC1	18*	0	0	1	-17	8
C[N+](C)(C)CCN1CCc2ccccc21	22*	6	0	18	7	·
O=C(c1ccco1)N1N=C(c2cccs2)CC1c1ccco1 (configuration not stated)	-6	·	0	1	·	34
COc1ccc(NC(=O)Nc2ccc3c(c2)C(=O)N([C@@H](C)CO)C[C@@H](C)[C@H](CN(C)Cc2ccncc2)O3)cc1	0	-3	0	-3	·	32
COc1ccccc1NC(=O)Nc1nn(C)c2cccc(N(C)C)c12	-8	·	0	-30*	-6	·
O=C(N/N=C1\CCCc2oc(C(=O)O)cc21)c1ccccc1	2	·	43*	13	-25	4
CN(c1ccccc1)S(=O)(=O)c1ccccc1C(=O)Nc1nccs1	·	·	·	·	·	-6
COCC(=O)Nc1ccc2c(c1)C(=O)N(C)[C@H]1CC[C@@H](CC(=O)OC)O[C@@H]1CO2	·	0	0	3	1	4
COc1ccc(S(=O)(=O)N(C)C[C@@H]2OCCCC[C@H](C)Oc3ccc(NC(=O)Nc4cccc5ccccc45)cc3C(=O)N([C@H](C)CO)C[C@H]2C)cc1	2	34*	1	1	·	·
COc1ccccc1NC(=O)N1CCCCN2[C@H](C1)[C@@H](c1ccc(C#CC3CCCC3)cc1)[C@@H]2CO	16*	-1	-1	6	·	-9
Cn1nnnc1SCC(=O)Nc1cc(S(=O)(=O)N2CCCC2)ccc1Cl	1	·	0	5	·	·
COc1ccc(N(CC(=O)Nc2ccc(F)cc2)S(=O)(=O)c2ccccc2[N+](=O)[O-])c(OC)c1	-2	·	43*	-14	-24	·
CCCNC(=O)N1C[C@H](C)[C@H](OC)CN(C)C(=O)c2ccc(NS(=O)(=O)CC(F)(F)F)cc2OC[C@@H]1C	4	0	0	-3	2	1
